Assay results published in ChEMBL document CHEMBL3228001, “Rigid congeners of dopamine based on octahydrobenzo[f]quinoline: peripheral and central effects” (1979).
Where a name gives a salt, the structure may show the parent alone. Calls of active or inactive are those of the source.

Columns and labels:
Rattus norvegicus [1] = test: Dopaminergic activity in Sprague-Dawley rat assessed as biting behavior up to 50 ug administered into nucleus accumbens; assay type: functional, organism-based
In short: (§1)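 Male Sprague-Dawley rats (250 ± 26 g) had guide cannulae implanted for bilateral injection into caudate-putamen and nucleus accumbens, and were used 10–14 days later. Nialamide 100 mg/kg ip was given 2 h before. Drug in N2-bubbled water (minimal DMF if needed), 1–2 µL over 60 s. Hyperactivity was read as photocell counts/5 min, stereotypy was scored, and cannula sites were checked histologically.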

Rattus norvegicus [2] = test: Dopaminergic activity in Sprague-Dawley rat assessed as hyperactivity up to 25 ug administered into caudate-putamen; assay type: functional, organism-based; in short: as §1
Rattus norvegicus [3] = test: Dopaminergic activity in Sprague-Dawley rat assessed as hyperactivity behavior administered into nucleus caudate-putamen measured up to 25 ug from 30 to 45 mins to persisted up to 5 to 6 hrs; assay type: functional, organism-based; in short: as §1
Mus musculus [4] = test: Dopaminergic activity in albino mouse assessed as induction of climbing behavior at 0.025 to 1 mg/kg, sc; assay type: functional, organism-based
In short: (§2)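 Male albino mice (20–25 g, N = 10) were dosed sc in water with 0.1% sodium metabisulfite and placed in wire-mesh-lined cages. A mouse counted as climbing when holding the wire with all four paws. Measures: climbing index (% time climbing in the 30 min after the first climb) and maximum single-climb time. Doses run from threshold to maximal response.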

Rattus norvegicus [5] = test: Dopaminergic activity in Sprague-Dawley rat assessed as hyperactivity up to 6.25 to 50 ug administered into nucleus accumbens; assay type: functional, organism-based; in short: as §1
Rattus norvegicus [6] = test: Dopaminergic activity in Sprague-Dawley rat assessed as stereotypic behavior administered into caudate-putamen measured up to 25 ug from 5 to 15 mins to persisted up to 5 to 6 hrs; assay type: functional, organism-based; in short: as §1
Felis catus = test: Inhibition of electrical-stimulation of postganglionic cardioaccelerator nerve in iv dosed cat; assay type: functional; conditions: read-out: ID50 (the source's name)
In short: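 Cats were anaesthetised with sodium pentobarbital 30 mg/kg and ventilated. The right postganglionic cardioaccelerator nerves were stimulated with bipolar electrodes (2 Hz, 5 ms pulses, supramaximal voltage, 20–30 s trains), and heart rate was read by cardiotachometer. Doses were spaced at 0.48 log intervals, and the dose inhibiting positive chronotropic responses by 50% was calculated.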

Canis familiaris [7] = test: Emetic activity in sc dosed dogs assessed as frequency of vomiting for 1 hr relative to apomorphine; assay type: functional, Canis lupus familiaris
Mus musculus [8] = test: Dopaminergic activity in albino mouse assessed as stereotyped behavior characterized by sniffing and biting at 1 to 2 mg/kg, sc; assay type: functional, organism-based
In short: (§3)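 Male albino mice (20–25 g, N = 10) were dosed sc in water containing 0.1% sodium metabisulfite and scored for stereotyped sniffing and biting. Dose range runs from the threshold dose to the dose giving maximal response, in mg/kg sc.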

Mus musculus [9] = test: Dopaminergic activity in sc dosed albino mouse assessed as induction of ipsilateral circling behavior; assay type: functional, organism-based
In short: (§4)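 Male albino mice (30–35 g) received a unilateral caudate-putamen electrolesion (1.5 mA, 15 s) and 14 days of recovery. Only mice circling ≥7 ipsilateral revolutions/2 min after apomorphine HCl 1.0 mg/kg sc were kept, with a further 7 days of recovery. After sc dosing, complete revolutions in one direction were counted manually. Lesion sites were verified afterwards.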

Rattus norvegicus [10] = test: Dopaminergic activity in Sprague-Dawley rat assessed as stereotyped behavior characterized by sniffing and biting at 0.025 to 0.05 mg/kg, sc; assay type: functional, organism-based
In short: (§5)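 Male Sprague-Dawley rats, groups of 10, were dosed sc in distilled water with 0.1% sodium metabisulfite, with solvent controls. Stereotyped sniffing and biting were scored as for intracerebral tests at 21 ± 2 °C between 08:00 and 18:00 h. Dose range runs from the threshold dose to the dose giving maximal response, in mg/kg sc.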

Rattus norvegicus [11] = test: Dopaminergic activity in Sprague-Dawley rat assessed as stereotyped behavior characterized by continous sniffing up to 25 ug administered into caudate-putamen; assay type: functional, organism-based; in short: as §1
Mus musculus [12] = test: Dopaminergic activity in albino mouse assessed as induction of ipsilateral circling behavior at 0.5 to 2 mg/kg, sc; assay type: functional, organism-based; in short: as §4
[13] = Induction of pecking activity in pigeons assessed as counts for 1 hr relative to apomorphine; assay type: functional, Columbidae
In short: (§6)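 Pigeons were dosed im, with doses spaced at 0.3 log intervals, and pecks were counted over 1 h. Pecking after 1.63 µmol apomorphine hydrochloride was taken as the 100% response.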

Mus musculus [14] = test: Dopaminergic activity in albino mouse assessed as induction of climbing behavior at 0.025 to 1 mg/kg, sc after 120 mins; assay type: functional, organism-based; in short: as §2
Mus musculus [15] = test: Dopaminergic activity in albino mouse assessed as induction of ipsilateral circling behavior at 0.5 to 2 mg/kg, sc after 120 mins; assay type: functional, organism-based; in short: as §4
Mus musculus [16] = test: Dopaminergic activity in albino mouse assessed as induction of climbing behavior at 0.1 to 0.5 mg/kg, sc; assay type: functional, organism-based; in short: as §2
Rattus norvegicus [17] = test: Dopaminergic activity in Sprague-Dawley rat assessed as stereotyped behavior characterized by periodic biting associated with sniffing administered into nucleus accumbens; assay type: functional, organism-based; in short: as §1
Mus musculus [18] = test: Dopaminergic activity in albino mouse assessed as induction of ipsilateral circling behavior at 0.05 to 0.5 mg/kg, sc after 120 mins; assay type: functional, organism-based; in short: as §4
Rattus norvegicus [19] = test: Dopaminergic activity in Sprague-Dawley rat assessed as locomotor and stereotypic behavior administered into nucleus accumbens measured up to 25 ug from 5 to 15 mins to persisted up to 5 to 6 hrs; assay type: functional, organism-based; in short: as §1
Mus musculus [20] = test: Dopaminergic activity in albino mouse assessed as induction of ipsilateral circling behavior at 0.05 to 0.5 mg/kg, sc; assay type: functional, organism-based; in short: as §4
Mus musculus [21] = test: Dopaminergic activity in albino mouse assessed as induction of climbing behavior at 0.1 to 0.5 mg/kg, sc after 120 mins; assay type: functional, organism-based; in short: as §2
Mus musculus [22] = test: Dopaminergic activity in albino mouse assessed as induction of climbing behavior at 0.5 mg/kg, sc up to 30 mins; assay type: functional; conditions: route subcutaneous; in short: as §2
Mus musculus [23] = test: Dopaminergic activity in albino mouse assessed as stereotyped behavior characterized by sniffing and biting at 0.05 to 1 mg/kg, sc; assay type: functional, organism-based; in short: as §3
Mus musculus [24] = test: Dopaminergic activity in albino mouse assessed as induction of ipsilateral circling behavior up to 10 mg/kg, sc; assay type: functional, organism-based; design: dose 10 mg/kg; in short: as §4
Mus musculus [25] = test: Dopaminergic activity in albino mouse assessed as stereotyped behavior characterized by sniffing and biting at up to 10 mg/kg, sc; assay type: functional, organism-based; design: dose 10 mg/kg; in short: as §3
Rattus norvegicus [26] = test: Dopaminergic activity in Sprague-Dawley rat assessed as stereotypic behavior administered into caudate-putamen measured up to 25 ug from 5 to 15 mins to persisted up to 3 hrs; assay type: functional, organism-based; in short: as §1
Rattus norvegicus [27] = test: Dopaminergic activity in Sprague-Dawley rat assessed as hyperactivity behavior administered into nucleus caudate-putamen measured up to 25 ug from 30 to 45 mins to persisted up to 3 hrs; assay type: functional, organism-based; in short: as §1
Rattus norvegicus [28] = test: Dopaminergic activity in Sprague-Dawley rat assessed as stereotyped behavior characterized by sniffing and biting at up to 10 mg/kg, sc; assay type: functional, organism-based; design: dose 10 mg/kg; in short: as §5
Rattus norvegicus [29] = test: Dopaminergic activity in Sprague-Dawley rat assessed as stereotyped behavior characterized by continous sniffing up to 12.5 to 50 ug administered into nucleus accumbens; assay type: functional, organism-based; in short: as §1
Mus musculus [30] = test: Dopaminergic activity in albino mouse assessed as induction of climbing behavior up to 10 mg/kg, sc; assay type: functional, organism-based; design: dose 10 mg/kg; in short: as §2
Canis familiaris [31] = test: Emetic activity in sc dosed dogs assessed as frequency of vomiting for 1 hr; assay type: functional; conditions: Canis lupus familiaris
In short: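 At least five dogs per compound were dosed sc, with doses spaced at 0.3 log intervals. Vomiting frequency was recorded over 1 h.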

[32] = Induction of pecking activity in pigeons assessed as counts for 1 hr; assay type: functional; conditions: Columbidae; in short: as §6

CCN1CCC[C@@H]2c3ccc(O)c(O)c3CC[C@H]21 (relative stereo)
0.0005 µmol/kg: ED50 (Felis catus)
active: Activity (Rattus norvegicus [1]) | Activity (Rattus norvegicus [2]) | Activity (Rattus norvegicus [3]) | Activity (Mus musculus [4]) | Activity (Rattus norvegicus [6]) | Activity (Mus musculus [8]) | Activity (Mus musculus [9]) Dose-dependent effect | Activity (Rattus norvegicus [10]) | Activity (Rattus norvegicus [11]) | Activity (Mus musculus [12]) | Activity (Mus musculus [14]) | Activity (Mus musculus [15])
inactive: Activity (Rattus norvegicus [5])
0.39: fold change (FC) [13]
4.9: fold change (FC) (Canis familiaris [7])

CCCN1CCC[C@@H]2c3ccc(O)c(O)c3CC[C@H]21 (relative stereo)
active: Activity (Mus musculus [16]) | Activity (Rattus norvegicus [17]) | Activity (Rattus norvegicus [2]) | Activity (Mus musculus [18]) | Activity (Rattus norvegicus [3]) | Activity (Rattus norvegicus [19]) | Activity (Mus musculus [20]) | Activity (Rattus norvegicus [5]) | Activity (Mus musculus [21]) | Activity (Rattus norvegicus [6]) | Activity (Mus musculus [23]) | Activity (Mus musculus [9]) Dose-dependent effect | Activity (Rattus norvegicus [10]) | Activity (Rattus norvegicus [11])
>90%: Activity (Mus musculus [22])
0.0003 µmol/kg: ED50 (Felis catus)
2.7: fold change (FC) (Canis familiaris [7])
0.32: fold change (FC) [13]

CCCN1CCC[C@@H]2c3ccc(O)c(O)c3CC[C@@H]21 (relative stereo)
active: Activity (Rattus norvegicus [26]) | Activity (Rattus norvegicus [27])
inactive: Activity (Mus musculus [24]) | Activity (Rattus norvegicus [2]) | Activity (Mus musculus [25]) | Activity (Rattus norvegicus [5]) | Activity (Rattus norvegicus [28]) | Activity (Rattus norvegicus [29]) | Activity (Mus musculus [30]) | Activity (Rattus norvegicus [11])

CN1CCc2cccc3c2[C@H]1Cc1ccc(O)c(O)c1-3 [APOMORPHINE HYDROCHLORIDE]
0.14 µmol/kg: ED50 (Canis familiaris [31])
0.77 µmol/kg: ED50 [32]

CN1CCc2cccc3c2[C@H]1Cc1ccc(O)c(O)c1-3 [APOMORPHINE]
0.019 µmol/kg: ED50 (Felis catus)
